Measured values published in ChEMBL document CHEMBL1153867, “Synthesis, biological evaluation and SAR of sulfonamide 4-methoxychalcone derivatives with potential antileishmanial activity” (Eur J Med Chem, 2009).
Calls of active or inactive are those of the source. The rule behind the calls is not given here.

How the values were obtained:
Trypanosoma cruzi [1] = test: Antitrypanosomal activity against Trypanosoma cruzi epimastigotes at 500 uM after 72 hrs
Trypanosoma cruzi [2] = test: Antitrypanosomal activity against Trypanosoma cruzi Y epimastigotes at 500 uM after 72 hrs; assay type: functional, organism-based
Leishmania braziliensis [3] = test: Antileishmanial activity against Leishmania braziliensis MHOM/BR/75/M2904 promastigotes after 72 hrs; assay type: functional, organism-based; settings: MHOM/BR/75/M2904, 72 h
Summary of the method: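 Exponential-phase promastigotes at 10×10^6/ml in Schneider's medium with 5% FBS were incubated 72 h at 28 °C with compound dilutions from 100 to 1.6. Amphotericin B (31.25–1000 nM) was the positive control and 1% DMSO the negative control. Live parasites were counted in a Neubauer chamber. IC50 came from linear regression, mean ± standard error of three independent triplicate experiments.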

Leishmania braziliensis [4] = test: Antileishmanial activity against Leishmania braziliensis MHOM/BR/75/M2904 amastigotes assessed as reduction in intracellular amastigote after 48 hrs; assay type: functional, organism-based
Summary of the method: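 L. braziliensis axenic amastigotes were made by differentiating stationary-phase promastigotes in Schneider medium with 20% FBS, pH 6.3, at 34 °C for 72 h. J774.A1 cells were infected at 10:1 parasite:cell overnight at 34 °C in RPMI with 20% FBS. Cells were exposed to 1–100 compound for 48 h at 34 °C/5% CO2, Giemsa-stained, and 200 cells counted. Percent inhibition above 25% counted as significant.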

With `CCN(CC)S(=O)(=O)c1cc(/C=C/C(=O)c2ccccc2)ccc1OC` the Activity (Trypanosoma cruzi [1]) was “inactive”, the Activity (Trypanosoma cruzi [2]) was “inactive” and the IC50 (Leishmania braziliensis [3]) was 5.6 µM.

With `COc1ccc(/C=C/C(=O)c2ccccc2)cc1S(=O)(=O)Nc1ccc(Cl)cc1` the Activity (Trypanosoma cruzi [1]) was “inactive”, the Activity (Trypanosoma cruzi [2]) was “inactive” and the IC50 (Leishmania braziliensis [3]) was 4.6 µM.

For `COc1ccc(/C=C/C(=O)c2ccccc2)cc1S(=O)(=O)N1CCOCC1`, the Activity (Trypanosoma cruzi [1]) was “inactive”, the Activity (Trypanosoma cruzi [2]) was “inactive” and the IC50 (Leishmania braziliensis [3]) was 5.9 µM.

With `COc1ccc(/C=C/C(=O)c2ccccc2)cc1S(=O)(=O)N(C)C` the Activity (Trypanosoma cruzi [1]) was “inactive”, the Activity (Trypanosoma cruzi [2]) was “inactive” and the IC50 (Leishmania braziliensis [3]) was 8.6 µM.

`COc1ccc(/C=C/C(=O)c2ccccc2)cc1` [4-METHOXY CHALCONE] gave an IC50 (Leishmania braziliensis [3]) of 16.6 µM.

`COc1ccc(NS(=O)(=O)c2cc(/C=C/C(=O)c3ccccc3)ccc2OC)cc1` was tested, and the Activity (Trypanosoma cruzi [1]) was “inactive”, the Activity (Trypanosoma cruzi [2]) was “inactive” and the IC50 (Leishmania braziliensis [3]) was 7.5 µM.

`COc1ccc(/C=C/C(=O)c2ccccc2)cc1S(=O)(=O)Nc1ccccc1` was tested, and the Activity (Trypanosoma cruzi [1]) was “inactive”, the Activity (Trypanosoma cruzi [2]) was “inactive” and the IC50 (Leishmania braziliensis [3]) was 69 µM.

`COc1ccc(/C=C/C(=O)c2ccccc2)cc1S(=O)(=O)Nc1ccc(Cl)c(Cl)c1` was tested, and the Activity (Trypanosoma cruzi [1]) was “inactive”, the Activity (Trypanosoma cruzi [2]) was “inactive” and the IC50 (Leishmania braziliensis [3]) was 8.1 µM.

In the case of `COc1ccc(/C=C/C(=O)c2ccccc2)cc1S(=O)(=O)NCc1ccccc1`, the Activity (Trypanosoma cruzi [1]) is reported as “inactive”, the Activity (Trypanosoma cruzi [2]) is reported as “inactive” and the Activity (Leishmania braziliensis [4]) is reported as “Active”. For the same compound, the IC50 (Leishmania braziliensis [3]) was 3.5 µM.

`N=C(N)c1ccc(OCCCCCOc2ccc(C(=N)N)cc2)cc1` showed an IC50 (Leishmania braziliensis [3]) of 19.6 µM.

For `COc1ccc(/C=C/C(=O)c2ccccc2)cc1S(=O)(=O)N1CCCC1`, the Activity (Trypanosoma cruzi [1]) was “inactive”, the Activity (Trypanosoma cruzi [2]) was “inactive” and the IC50 (Leishmania braziliensis [3]) was 13 µM.

With `C[C@@H]1[C@H](O)[C@@H](C)/C=C/C=C/C=C/C=C/C=C/C=C/C=C/[C@H](O[C@@H]2O[C@H](C)[C@@H](O)[C@H](N)[C@@H]2O)C[C@@H]2O[C@](O)(C[C@@H](O)C[C@@H](O)[C@H](O)CC[C@@H](O)C[C@@H](O)CC(=O)O[C@H]1C)C[C@H](O)[C@H]2C(=O)O` [AMPHOTERICIN B] the IC50 (Leishmania braziliensis [3]) was 0.3 µM.
